The test system of one experiment is XO. The settings on record: cited from earlier work.
The target in experiment [1] is T1, XO (isolated from bovine milk) (Bos taurus, UniProt P80457). Put plainly: XO inhibition assay. The experiment is classed as biochemical.
Experiment [2] addresses T1, XO (isolated from bovine milk). Put plainly: Enzyme kinetic studies. The experiment is classed as biochemical. An outline of the steps:
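Bovine milk XO. Reversibility: xanthine held at 0.25 mM, XO varied 0.03–0.15 U mL−1 (five levels), test compound at 0, 10, 20 and 30 μM, velocity plotted against [XO]. Inhibition type: XO 0.025 U mL−1, xanthine 0.0625–0.1875 mM, same compound levels. Lineweaver–Burk double-reciprocal analysis, with linear secondary replots of slope and Y-intercept against [compound].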

The target is the same in experiment [3]. The experiment can be described thus: Fluorescence titrations. The experiment is classed as binding. The settings on record: for Kd: binding constant K. The gist of the method: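 Intrinsic fluorescence of bovine milk XO (0.16 U mL−1) titrated with test compound at 0–26.7 μM, at 298, 304 and 310 K. Excitation 280 nm, emission 300–500 nm, slit 5.0 nm. Mixtures equilibrated 30 min before reading. Compound-only control at each concentration; PBS blank for background correction. Final DMSO below 1%.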

The target is the same in experiment [4]. Put plainly: Fourier translation infrared spectroscopy, secondary structure of XO. The settings on record: XO 0.5 U mL^−1 with AUR. An outline of the steps:
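FT-IR of bovine milk XO (0.5 U mL−1), alone and with test compound (200 μM), at room temperature. Spectra collected over 1800–1400 cm−1 at 4 cm−1 resolution, 128 scans co-added, background subtracted. Secondary-structure fractions quantified by split-peak fitting of the amide I band (1600–1700 cm−1).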

Setting [5] is: 298, 304 and 310 K (taken as constant).

The values that follow come from PMC9827282 (RSC Advances, 2023).

Like-named read-outs stand apart in the source and are kept apart here.

T1 sequence (P80457 whole entry): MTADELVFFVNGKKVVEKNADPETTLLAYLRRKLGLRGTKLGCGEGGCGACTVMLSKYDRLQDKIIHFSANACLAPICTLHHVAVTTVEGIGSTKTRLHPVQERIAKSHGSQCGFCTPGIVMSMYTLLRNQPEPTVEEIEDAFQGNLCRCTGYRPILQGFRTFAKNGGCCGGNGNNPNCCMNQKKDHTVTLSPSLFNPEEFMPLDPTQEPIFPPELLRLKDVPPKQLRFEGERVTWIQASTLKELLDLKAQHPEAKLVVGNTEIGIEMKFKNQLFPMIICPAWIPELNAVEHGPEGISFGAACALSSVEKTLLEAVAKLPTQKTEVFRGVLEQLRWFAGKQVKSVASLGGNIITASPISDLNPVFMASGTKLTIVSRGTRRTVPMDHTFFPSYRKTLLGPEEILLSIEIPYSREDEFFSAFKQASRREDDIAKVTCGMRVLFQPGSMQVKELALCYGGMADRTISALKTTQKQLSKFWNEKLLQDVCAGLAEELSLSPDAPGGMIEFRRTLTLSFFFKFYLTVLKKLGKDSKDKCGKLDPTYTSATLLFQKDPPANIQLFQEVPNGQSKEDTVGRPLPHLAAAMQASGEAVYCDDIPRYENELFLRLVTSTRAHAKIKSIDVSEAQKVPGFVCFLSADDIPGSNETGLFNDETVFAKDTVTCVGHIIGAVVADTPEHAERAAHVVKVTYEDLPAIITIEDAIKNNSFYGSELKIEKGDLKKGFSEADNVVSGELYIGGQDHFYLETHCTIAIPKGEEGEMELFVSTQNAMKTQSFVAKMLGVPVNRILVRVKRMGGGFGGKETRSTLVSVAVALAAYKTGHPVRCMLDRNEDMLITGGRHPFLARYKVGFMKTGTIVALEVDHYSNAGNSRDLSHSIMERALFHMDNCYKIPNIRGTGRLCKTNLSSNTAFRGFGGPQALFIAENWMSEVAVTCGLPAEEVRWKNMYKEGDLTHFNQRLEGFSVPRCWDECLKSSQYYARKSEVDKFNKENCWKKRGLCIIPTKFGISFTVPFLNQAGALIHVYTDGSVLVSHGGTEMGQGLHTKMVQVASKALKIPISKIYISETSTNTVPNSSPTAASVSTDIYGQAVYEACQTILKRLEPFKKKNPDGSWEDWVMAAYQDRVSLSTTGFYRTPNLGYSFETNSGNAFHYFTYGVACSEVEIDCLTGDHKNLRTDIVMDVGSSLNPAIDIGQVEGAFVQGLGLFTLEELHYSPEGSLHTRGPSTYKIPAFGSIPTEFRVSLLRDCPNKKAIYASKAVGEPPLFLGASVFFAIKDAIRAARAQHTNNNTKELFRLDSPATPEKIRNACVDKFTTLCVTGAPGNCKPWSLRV

As usually defined, the IC50 is the concentration at which inhibition is half-maximal. For `O=C1/C(=C/c2ccc(O)c(O)c2)Oc2cc(O)ccc21` [sulfuretin], the half-inhibitory concentration (IC50) in the experiment on XO (ref 24 (Muzychka et al.)) was 3.1 ± 0.38 µM.
As a reminder, the Ki is a measure of affinity in units of concentration, obtained from inhibition or displacement. A word on the Kd: it is the constant that tells how readily two partners part at equilibrium. On to `O=C1/C(=C/c2ccc(O)c(O)c2)Oc2cc(O)cc(O)c21` [AUR, Aureusidin], for which, in experiment [1], the IC50 turned out to be 7.62 ± 0.401 µM. Further, in experiment [2], the Ki came to 1.8 µM and the “ratio (α) of Kis to Ki” value stood at 0.31. Also, in experiment [2] (Lineweaver–Burk plot, XO 0.025 U mL^−1, AUR 0–30 μM), the inhibition type result is “mixed-type (competitive and noncompetitive)”. Besides, the “uncompetitive inhibition constant (Kis)” value in experiment [2] (binding to XO–xanthine complex) was determined as 0.56 µM. The inhibition reversibility entry in experiment [2] (plots of v vs [XO], AUR 0–30 μM, xanthine 0.25 mM) is “reversible”. Further, in experiment [3], the fluorescence quenching mechanism entry is “static quenching process”. Further, in experiment [3] (setting [5]), the ΔH was 3.1 kcal/mol and the ΔS amounted to 121.95 J mol^−1 K^−1. Also, in experiment [3] (298 K), the “lg K” value was 4.096, the “number of binding sites n” value is recorded as 0.977, the “quenching constant Ksv” value is 16190 L/mol and the Kd was 80.2 µM. Besides, in experiment [3] (304 K), the “lg K” value is recorded as 4.155, the “number of binding sites n” value was 0.993, the “quenching constant Ksv” value came to 15450 L/mol and the ΔG is -8.858 kcal/mol. In experiment [3] (304 K), this compound showed a Kd of 70 µM. For the same compound, in experiment [3] (310 K), the “lg K” value stood at 4.184, the “number of binding sites n” value was determined as 1.006, the “quenching constant Ksv” value was 14370 L/mol and the ΔG was -9.032 kcal/mol. Further, the dissociation constant (Kd) in experiment [3] (310 K) is 65.4 µM. In addition, the “β-Sheet content of XO” value in experiment [4] (free XO 17.50) is reported as 12.07%. The “β-Turn content of XO” value in experiment [4] (free XO 40.37) is 23.31%. The “α-Helix and random structure content of XO” value in experiment [4] (free XO 42.13) was 64.62%.
For `O=c1c(O)c(-c2ccc(O)c(O)c2)oc2cc(O)cc(O)c12` [Quercetin, quercetin], the inhibition type entry with XO is “mixed-type”. The IC50 in the experiment with XO (ref 18 (Zhang et al.)) is 2.74 ± 0.04 µM.
